The structures appear in SMILES notation.

The record followed here is ChEMBL document CHEMBL4513216, “Probing the Open Global Health Chemical Diversity Library for Multistage-Active Starting Points for Next-Generation Antimalarials” (ACS Infect Dis, 2020).

This data set is described as follows: Toxicity liver stage against HepG2, at 10uM. Type of data set: cell-based. Also noted: test concentration 10 uM, cell line HepG2-A16-CD81EGFP. Particulars: human, HepG2-A16-CD81EGFP cells; read-out: INHIBITION
The method, boiled down: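 Uninfected HepG2-A16-CD81EGFP cells, 3 × 10^3 per well, 1536-well, plated on prespotted compound at 10 μM final, parasite-free screening media added to match infected plates; puromycin 10 μM positive, DMSO 0.5% negative; run in parallel with 48 h PbLuc assay at 37 °C, 5% CO2; viability by CellTiter-Glo luminescence, normalized to controls.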
As to `COC(=O)c1cccc(C(=O)N2CCN(c3ccc(OC)cc3)CC2)n1`, the cytotoxicity at 10 µM is -7.12%.

Consider `CC(=O)c1cn(CCC(=O)Nc2c3c(nn2C)CSC3)c2ccccc12`, for which the cytotoxicity at 10 µM is -1.93%.

As for `COC(=O)[C@H](CCSC)NC(=O)Cc1c(C)nn(-c2ccccc2)c1C`, the cytotoxicity at 10 µM is -1.65%.

`CC1(C)OCC2(CO1)CN(S(=O)(=O)c1ccc(Cl)s1)C2`: the cytotoxicity at 10 µM was -0.295%.

For the molecule `N#Cc1ccc(S(=O)(=O)Nc2cnn(C3CCOCC3)c2)cc1`, the cytotoxicity at 10 µM was -11.3%.

As for `CN(Cc1cccs1)C1CCC[C@@H]2CN(C(=O)c3cccn3C)C[C@H]12` (stereo partly specified), the cytotoxicity at 10 µM came out at 22.6%.

In the case of `O=C(NCC1CC[C@@]2(CNCCOC2)O1)c1cnccn1` (stereo partly specified), the cytotoxicity at 10 µM was determined as 9.44%.

For `COCCNC(=O)[C@]12COC[C@H]1CN(c1cc(OC)ncn1)C2`, the cytotoxicity at 10 µM was determined as 4.32%.

As to `CN1CCN(CC2CC2)C(=O)C12CCN(C(=O)c1cnccn1)CC2`, the cytotoxicity at 10 µM amounted to 7.95%.

For the molecule `Fc1cccc(N2CCc3ncnc(N4CCOCC4)c3CC2)c1`, the cytotoxicity at 10 µM was 9.49%.

Consider `CC(=O)c1cn(CCC(=O)N[C@H](C(=O)O)C(C)C)c2ccccc12`, for which the cytotoxicity at 10 µM was found to be 8.86%.

As for `O=c1[nH]c2nc(N3CCSCC3)ncc2c(=O)n1-c1cccc(F)c1`, the cytotoxicity at 10 µM is -1.82%.

In the case of `O=C(NCc1cccs1)C1CN(C(=O)c2cccs2)CC12CCOCC2` (stereo unspecified), the cytotoxicity at 10 µM is -11.5%.

For the molecule `Cc1nn(C)cc1-c1cc(C(=O)NCC(C)(C)c2ccc(F)cc2)n[nH]1`, the cytotoxicity at 10 µM is -1.29%.

As for `Cc1cc(N2CCCC(c3nccnc3N(C)C)C2)ncn1` (stereo unspecified), the cytotoxicity at 10 µM is -1.77%.

`Cc1csc2c(C3CCCN(C(=O)CCn4cncn4)C3)nc(C)n12` (stereo unspecified): the cytotoxicity at 10 µM stood at 7.96%.

For the molecule `c1cc(-c2cnc(NC3CC3)nc2[C@@H]2CCCO2)ccn1`, the cytotoxicity at 10 µM came out at 8.72%.

For the molecule `Cc1cnc(-c2nc(O)c3c(n2)CN(C(=O)CC2CCCC2)CC3)cn1`, the cytotoxicity at 10 µM is -1.37%.

As for `Cc1ccc(CNCCN2CCOCC2)o1`, the cytotoxicity at 10 µM was -2.62%.

Regarding `Cc1ccsc1C(=O)N1CCC2(CC(N(C)c3ccncn3)C2)C1` (stereo unspecified), the cytotoxicity at 10 µM is -5.75%.

As for `CC(NC(=O)N1CCC2(C1)OCCO2)c1cccc(Cl)c1` (stereo unspecified), the cytotoxicity at 10 µM was -6.88%.

With `COc1ccccc1CN(C)C(=O)C[S+]([O-])Cc1cc(C)on1` (stereo unspecified), the cytotoxicity at 10 µM stood at 0.788%.

In the case of `CCc1ccc(C(C)NCc2nccn2Cc2ccccc2)o1` (stereo unspecified), the cytotoxicity at 10 µM was -1.2%.

As to `CN(Cc1cnn(C)c1)C(=O)CCC(=O)c1ccc2c(c1)OCCO2`, the cytotoxicity at 10 µM is -1.14%.

Turning to `Cc1nc(COc2ccc(OC(C)C(N)=O)cc2)oc1C` (stereo unspecified), the cytotoxicity at 10 µM is -1.65%.

Take `O=C(c1cnc(NCCC2CCCO2)c(Cl)c1)N1CCOCC1` (stereo unspecified): the cytotoxicity at 10 µM is 7.74%.

For `Cc1cc(C(=O)NC2CCN(c3ncccc3C#N)CC2)no1`, the cytotoxicity at 10 µM is -7.25%.

On to `Cc1ccc(C(=O)N(CCC#N)Cc2ccccn2)cc1C`, for which the cytotoxicity at 10 µM came out at 0.665%.

Regarding `CN(Cc1ccco1)C(=O)NCc1nnc2n1CCC2`, the cytotoxicity at 10 µM amounted to 16.9%.

As for `Cc1cc(N2CCN(C(=O)c3cc(Cl)c[nH]3)CC2)nc(C)n1`, the cytotoxicity at 10 µM was -2.43%.

With `Cc1ccc(C(=O)N2CCN(CCCSCC#N)CC2)cc1F`, the cytotoxicity at 10 µM was -145%.

As to `Cc1nn(CC(=O)N2CCN(c3cnccn3)CC2)c(C)c1Cl`, the cytotoxicity at 10 µM was determined as 7.76%.

`CCOC(=O)c1ccc(Nc2ccc(OC)c(N3CCCC3=O)c2)nc1`: the cytotoxicity at 10 µM was 8.46%.

With `COCCOCCNC(=O)N1CCc2c(F)ccc(F)c2C1`, the cytotoxicity at 10 µM is -2.23%.

With `Cc1ccc(F)cc1NC(=O)CCn1cncn1`, the cytotoxicity at 10 µM is -0.639%.

Take `CCC(NC(=O)CS(=O)(=O)C1CCCC1)c1cc(F)ccc1F` (stereo unspecified): the cytotoxicity at 10 µM is 0.217%.

For the molecule `C[S+]([O-])c1nncn1CCCc1ccc(Cl)cc1` (stereo unspecified), the cytotoxicity at 10 µM is -8.64%.

As for `COCCn1ccc(NCc2cc3cc(F)ccc3o2)n1`, the cytotoxicity at 10 µM was -8.78%.

On to `CCC(C)C(=O)NCCc1nc(C(F)(F)F)cs1` (stereo unspecified), for which the cytotoxicity at 10 µM was 2.08%.

For the molecule `CC(C)NC(=O)COc1nc(C(C)C)no1`, the cytotoxicity at 10 µM is -3.34%.

Take `Cc1ccccc1S(=O)(=O)NC(=O)CSc1ccc2c(c1)OCCO2`: the cytotoxicity at 10 µM is -1.85%.

With `Cc1ccc(OCCC(=O)NC2CCc3nc(C)cn3C2)cc1` (stereo unspecified), the cytotoxicity at 10 µM is -5.59%.

With `CC1CC2(CCN(C(=O)c3c[nH]cn3)CC2)c2ccccc21` (stereo unspecified), the cytotoxicity at 10 µM is 2.44%.

As to `Cn1cc2c(n1)C(COCC1CC1)CN(Cc1ccsc1)C2` (stereo unspecified), the cytotoxicity at 10 µM is -76.1%.

On to `O=C(c1ccncc1F)N1CCc2ncnc(N3CCOCC3)c2CC1`, for which the cytotoxicity at 10 µM is -75%.

`Cc1ccc(S(=O)(=O)N2CCC3(CC(C(=O)NC4CCC4)=NO3)C2)cc1` (stereo unspecified): the cytotoxicity at 10 µM is -1.77%.

Take `Cc1ccc(=O)n(CC(=O)N(C)Cc2csc(-c3cccs3)n2)n1`: the cytotoxicity at 10 µM was found to be 6.23%.

Consider `Nc1ncc(CN2CCC(CCC(=O)NC3CC3)CC2)cn1`, for which the cytotoxicity at 10 µM was determined as 11.7%.

As to `NC(=O)c1cn2cc(-c3ccccc3Cl)n(CC3CC3)c(=O)c2n1`, the cytotoxicity at 10 µM is -1.35%.

In the case of `O=C(c1cc(-c2ccc(O)cc2)n[nH]1)N1CCCC1c1cccnc1` (stereo unspecified), the cytotoxicity at 10 µM was -4.09%.

Take `Cn1c(CN2CCCC2)nnc1C1CCCN(C(=O)N2CCOCC2)C1` (stereo unspecified): the cytotoxicity at 10 µM is -0.193%.

Turning to `Cn1cc(CN2CCOC(CCNC(=O)c3ccsc3)C2)cn1` (stereo unspecified), the cytotoxicity at 10 µM is 2.72%.

As for `COCCCC1CCCN(Cc2c(C)ccc3ncccc23)C1` (stereo unspecified), the cytotoxicity at 10 µM was -136%.

Consider `CC[C@@H](CO)NC(=O)c1cccc(CCC(C)(C)O)c1`, for which the cytotoxicity at 10 µM was -3.33%.

For the molecule `COc1ccc(CN2CCC3(CCCN(C)C3=O)C2)c(OC)c1C` (stereo unspecified), the cytotoxicity at 10 µM is -0.409%.

For `CCCc1ccc(CN2CCN(C(=O)C(C)C)[C@@H]3CS(=O)(=O)C[C@@H]32)o1`, the cytotoxicity at 10 µM is 5.39%.

As for `COc1ccc(Cc2ncc3c(n2)CN(C(=O)CN(C)C)C3)cc1`, the cytotoxicity at 10 µM is -1.28%.

Consider `CCc1nccc(CN2CCCC(CNC(=O)c3occc3C)C2)n1` (stereo unspecified), for which the cytotoxicity at 10 µM was found to be 2.28%.

As for `COc1ccc(OC2CCN(C(=O)CCc3n[nH]c(N)n3)CC2)cc1`, the cytotoxicity at 10 µM was 1.43%.

With `O=C(NCCc1cc(=O)[nH]cn1)c1[nH]nc2c1CCCC2`, the cytotoxicity at 10 µM is 2.22%.

Consider `CCN(Cc1ccncc1)Cc1cn(-c2ccccc2)nn1`, for which the cytotoxicity at 10 µM is -49.8%.

In the case of `CN(C(=O)C1CCCC1)C(c1cccc(F)c1)c1ccccn1` (stereo unspecified), the cytotoxicity at 10 µM came out at 6.07%.

As to `O=C(CS(=O)(=O)Cc1ccccc1)NC1CCCCNC1=O` (stereo unspecified), the cytotoxicity at 10 µM was -1.46%.

Turning to `CC(C)c1nnc2n1CCN(CCC(=O)Nc1sccc1C#N)C2`, the cytotoxicity at 10 µM was -25.8%.

Consider `CCc1ccc(S(=O)(=O)Nc2ccc(F)cc2C(=O)O)s1`, for which the cytotoxicity at 10 µM was determined as 3.69%.

Consider `CN(Cc1noc(C2CC2)n1)C1CCN(Cc2ccccc2C#N)C1` (stereo unspecified), for which the cytotoxicity at 10 µM was -7.8%.

As to `COc1ccc(-c2nc(CN3CCc4cncnc4C3)no2)cc1`, the cytotoxicity at 10 µM was -3.92%.

As for `CC(O)CN1CCN(Cc2csc(-c3cnn(C)c3)n2)CC1` (stereo unspecified), the cytotoxicity at 10 µM was -4.1%.

In the case of `O=C(CN1CCc2c(ncn2C2CC2)C1)NC1CCOCC1`, the cytotoxicity at 10 µM is -13.4%.

Take `CCc1nc(C2CCCN(C(=O)c3ccc4[nH]cnc4c3)C2)no1` (stereo unspecified): the cytotoxicity at 10 µM is 1.48%.

Turning to `COc1c(C2CCCN2C(=O)c2cnccn2)c(C)nn1C` (stereo unspecified), the cytotoxicity at 10 µM amounted to 0.501%.

Turning to `c1cnnc(N2CCCC(NCc3ccc(-n4cncn4)cc3)C2)c1` (stereo unspecified), the cytotoxicity at 10 µM was -3.14%.

For the molecule `CC(C)c1nnc2n1CCN(C(=O)c1cccc(OCC(N)=O)c1)C2`, the cytotoxicity at 10 µM was -4.38%.

For the molecule `Cc1nc(C)n(CC2CCCN2Cc2ccccn2)n1` (stereo unspecified), the cytotoxicity at 10 µM was -0.186%.

In the case of `Cc1nc(CN2CCCC2Cn2cncn2)nc2ccccc12` (stereo unspecified), the cytotoxicity at 10 µM was -1.63%.

Regarding `CN(Cc1nc2c(cnn2C)c(=O)[nH]1)Cc1ccccc1Cl`, the cytotoxicity at 10 µM is -5.82%.

Regarding `CC(C)(CNC(=O)NCCOc1cccc(F)c1)C(N)=O`, the cytotoxicity at 10 µM is -8.93%.

For the molecule `Cc1noc(C(C)C)c1C(=O)NCC(c1cccc(F)c1)N(C)C` (stereo unspecified), the cytotoxicity at 10 µM is -7.46%.

Regarding `Cc1ccc(N2CCCC(NCc3ccsc3)C2)nn1` (stereo unspecified), the cytotoxicity at 10 µM was -7.42%.

For `N#Cc1cccnc1OC1CCNCC1`, the cytotoxicity at 10 µM is -8.99%.

With `O=C(NCC1CCC2(CCNCC2)CO1)c1ccno1` (stereo unspecified), the cytotoxicity at 10 µM worked out at 12.5%.

Regarding `CCOCC1CN(C(=O)c2ccnnc2)Cc2cnn(CC)c21` (stereo unspecified), the cytotoxicity at 10 µM was -77.8%.

Regarding `CNC(=O)c1cc(C2CCCNC2)n[nH]1` (stereo unspecified), the cytotoxicity at 10 µM stood at 9.03%.

For `Cc1cc(C)nc(C2CCCNC2)n1` (stereo unspecified), the cytotoxicity at 10 µM was determined as 9.85%.

In the case of `C1CCN(CCOC2CCNC2)CC1` (stereo unspecified), the cytotoxicity at 10 µM came to 6.32%.

`Cc1cccc(S(=O)(=O)N2CC[C@H]3[C@H]2CCN3c2ncccn2)c1`: the cytotoxicity at 10 µM amounted to 0.995%.

As to `O=C([C@H]1C[C@H]2OCC[C@H]2N(Cc2ccccn2)C1)N1CCCCO1`, the cytotoxicity at 10 µM was -73.3%.

Consider `Cc1cnc(N2CC[C@@H]3O[C@H](COCc4ccccn4)CC[C@@H]32)nc1`, for which the cytotoxicity at 10 µM was -76.3%.

For the molecule `O=C1[C@H]2CN(CC3CCOCC3)C[C@H]2CN1c1ccsc1`, the cytotoxicity at 10 µM amounted to 8.52%.

For the molecule `COCC(=O)N1CCCC2(COCCN(CCN(C)C)C2)C1` (stereo unspecified), the cytotoxicity at 10 µM stood at 8.76%.

Turning to `O=C(C1CCCO1)N1CCC2(CC1)COCCN(Cc1ccncc1)C2` (stereo unspecified), the cytotoxicity at 10 µM was -81.1%.

Regarding `CN(C)CCO[C@@H]1CC[C@H]2[C@H]1OCCN2C(=O)CCc1ccccc1`, the cytotoxicity at 10 µM is -6.69%.

Take `c1cnc(N2CCC3(CCN(CC4CCOCC4)CC3)C2)nc1`: the cytotoxicity at 10 µM came out at 1.29%.

Consider `O=C([C@H]1C[C@@H]2[C@@H](C1)OCCN2CC1CC1)N1CCCC1`, for which the cytotoxicity at 10 µM was -2.2%.

For `CC(C)N1[C@H](Cn2cncn2)C[C@@H]2CNCC[C@@H]21`, the cytotoxicity at 10 µM was 1.9%.

With `Cc1ccccc1CNC(=O)N1C[C@@H]2C[C@H](C(=O)N(C)C)[C@H](C1)O2`, the cytotoxicity at 10 µM was 5.44%.
